Data published in ChEMBL document CHEMBL1145529, “Synthesis of novel quinolone and quinoline-2-carboxylic acid (4-morpholin-4-yl-phenyl)amides: a late-stage diversification approach to potent 5HT1B antagonists” (Bioorg Med Chem, 2007).

Assays:
[1] = target: T1, 5-hydroxytryptamine receptor 1B (Homo sapiens, UniProt P28222); experiment: Displacement of [3H]GR125743 from 5HT1B receptor transfected in CHO cells; type: cell-based
Summary of the method: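 Competition binding used a stably transfected CHO cell line expressing 5HT1B receptor. [3H]-GR125743 was the radioligand, and Ki values were derived from displacement.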

[2] = target: T1, 5-hydroxytryptamine receptor 1B; experiment: Antagonist activity at 5HT1B receptor expressed in CHO cells assessed as effect on 5-HT-induced stimulation of [35S]GTP-gamma-S binding at 10 uM; type: functional, cell-based

T1 sequence (P28222 whole entry): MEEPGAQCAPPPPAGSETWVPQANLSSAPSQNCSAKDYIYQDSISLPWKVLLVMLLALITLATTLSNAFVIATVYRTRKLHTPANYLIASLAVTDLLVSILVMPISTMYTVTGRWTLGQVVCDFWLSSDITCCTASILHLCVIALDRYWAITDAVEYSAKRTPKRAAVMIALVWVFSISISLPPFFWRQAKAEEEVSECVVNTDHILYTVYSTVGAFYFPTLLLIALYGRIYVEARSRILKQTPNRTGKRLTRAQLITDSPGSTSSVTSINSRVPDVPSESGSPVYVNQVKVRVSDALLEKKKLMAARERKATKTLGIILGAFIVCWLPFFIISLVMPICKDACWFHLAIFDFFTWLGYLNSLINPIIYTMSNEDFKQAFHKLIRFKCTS

SMILES | Ki [1] [µM] | Intrinsic activity [2] [%]
CNc1cc(C(=O)Nc2ccc(N3CCOCC3)cc2)nc2c(N3CCN(C)CC3)cc(OC)cc12 | 1.3 | 
COc1cc(N2CC[C@H](N(C)C)C2)c2[nH]c(C(=O)Nc3ccc(N4CCOCC4)cc3)cc(=O)c2c1 | > 1 | 
CN1CCN(c2cc(F)cc3c(=O)cc(C(=O)Nc4ccc(N5CCOCC5)cc4)[nH]c23)CC1 | 0.0093 | -34
CCN1CCC(N(CC)c2cc(OC)cc3c(=O)cc(C(=O)Nc4ccc(N5CCOCC5)cc4)[nH]c23)C1 (stereo not given) | 0.17 | 
COc1cc(N2CCN(C)CC2)c2nc(C(=O)Nc3ccc(N4CCOCC4)cc3)cc(N(C)C)c2c1 | 0.051 | 
COc1cc(N2CCN(C)CC2)c2[nH]c(C(=O)Nc3ccc(N4CCOCC4)cc3)cc(=O)c2c1 | 0.0035 | -34

Results, then the compound that gave them:

Ki [1] [µM] | Intrinsic activity [2] [%] | SMILES
0.0009 | -34 | COc1cc(N2CCCN(C)CC2)c2[nH]c(C(=O)Nc3ccc(N4CCOCC4)cc3)cc(=O)c2c1
> 1 |  | COc1cc(N(C)C2CCN(C)C2)c2[nH]c(C(=O)Nc3ccc(N4CCOCC4)cc3)cc(=O)c2c1 (stereo not given)
0.035 |  | COc1cc(N2CC[C@@H](N(C)C)C2)c2[nH]c(C(=O)Nc3ccc(N4CCOCC4)cc3)cc(=O)c2c1
0.392 |  | COc1cc(N(C)CCN(C)C)c2[nH]c(C(=O)Nc3ccc(N4CCOCC4)cc3)cc(=O)c2c1
0.03 |  | COc1cc(C(=O)Nc2ccc(N3CCOCC3)cc2)nc2c(N3CCN(C)CC3)cc(F)cc12
0.292 |  | COc1cc(N(C)CCCN(C)C)c2[nH]c(C(=O)Nc3ccc(N4CCOCC4)cc3)cc(=O)c2c1
